In ChEMBL document CHEMBL4219179, “Small-molecules that bind to the ubiquitin-binding motif of REV1 inhibit REV1 interaction with K164-monoubiquitinated PCNA and suppress DNA damage tolerance” (Bioorg Med Chem, 2018):
Activity calls are given as the source filed them. No cut-off for these calls is given here.

How the values were obtained:
[1] = target: T1, DNA repair protein REV1 (Homo sapiens) (UniProt Q9UBZ9); experiment: Binding affinity to recombinant human REV1 UBM2 domain assessed as chemical shift changes by [1H,15N]-HSQC NMR spectral analysis
T1 sequence (whole entry): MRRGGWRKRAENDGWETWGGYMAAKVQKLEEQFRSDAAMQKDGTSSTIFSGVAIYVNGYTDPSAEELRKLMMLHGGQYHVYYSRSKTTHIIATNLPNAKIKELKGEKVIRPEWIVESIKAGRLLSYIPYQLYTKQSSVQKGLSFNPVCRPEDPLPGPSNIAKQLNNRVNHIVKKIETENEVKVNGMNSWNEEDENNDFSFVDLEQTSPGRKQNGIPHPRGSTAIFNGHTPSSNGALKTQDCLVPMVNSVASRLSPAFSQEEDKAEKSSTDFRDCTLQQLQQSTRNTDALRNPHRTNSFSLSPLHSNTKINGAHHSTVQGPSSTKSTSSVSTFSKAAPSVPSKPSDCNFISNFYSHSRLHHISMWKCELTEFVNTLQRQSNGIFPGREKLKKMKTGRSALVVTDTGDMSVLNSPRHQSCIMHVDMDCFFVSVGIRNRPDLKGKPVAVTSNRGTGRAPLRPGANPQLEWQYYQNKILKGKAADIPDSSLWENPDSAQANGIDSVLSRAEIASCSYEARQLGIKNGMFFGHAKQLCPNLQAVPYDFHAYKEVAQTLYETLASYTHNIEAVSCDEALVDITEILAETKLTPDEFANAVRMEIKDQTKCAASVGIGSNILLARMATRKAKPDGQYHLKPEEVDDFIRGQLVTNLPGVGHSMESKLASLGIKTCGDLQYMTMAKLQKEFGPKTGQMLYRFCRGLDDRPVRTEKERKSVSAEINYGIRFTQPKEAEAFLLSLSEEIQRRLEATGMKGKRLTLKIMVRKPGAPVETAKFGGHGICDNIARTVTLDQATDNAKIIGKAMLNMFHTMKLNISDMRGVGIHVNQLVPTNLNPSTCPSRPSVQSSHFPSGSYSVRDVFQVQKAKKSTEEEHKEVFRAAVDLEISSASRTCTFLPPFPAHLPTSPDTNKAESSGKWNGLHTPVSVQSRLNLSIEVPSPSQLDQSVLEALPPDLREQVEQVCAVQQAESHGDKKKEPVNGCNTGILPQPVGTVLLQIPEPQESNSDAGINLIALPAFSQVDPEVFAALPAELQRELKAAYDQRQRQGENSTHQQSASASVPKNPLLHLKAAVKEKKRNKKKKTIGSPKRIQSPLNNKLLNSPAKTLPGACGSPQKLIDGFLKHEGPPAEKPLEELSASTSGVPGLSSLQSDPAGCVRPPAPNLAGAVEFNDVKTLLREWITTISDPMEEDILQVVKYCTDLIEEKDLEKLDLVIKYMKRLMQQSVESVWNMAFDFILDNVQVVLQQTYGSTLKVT
How it was run: (§1)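 15N-labeled REV1 UBM2 in 20 mM sodium phosphate pH 7.0, 100 mM NaCl, titrated at protein:compound ratios 1:2, 1:4, 1:6, 1:8 and 1:10. 1H and 15N shifts of displaced peaks tracked at each point; weighted average shift δav(NH) = [(δH² + (δN/5)²)/2]^1/2 per backbone amide.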

U2OS [2] = experiment: Cytotoxicity against human U2OS cells expressing EGFP-tagged REV1 (unknown origin) at 150 uM; type: cell-based
[3] = target: T1, DNA repair protein REV1 (Homo sapiens); experiment: Binding affinity to recombinant human REV1 UBM1/UBM2 domain (137 residues) expressed in Escherichia coli BL21(DE3) assessed as increase in NOE peaks at 200 uM by STD NMR spectral analysis
How it was run: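 STD NMR at 280 K with 10 µM protein and 200 µM compound. Saturation by a train of 30 ms Gaussian pulses for 4 s, on resonance at 0 ppm and off resonance at -40 ppm; 256 on/off FIDs recorded. REV1 UBM1-UBM2 expressed as for REV1 (His-tagged, Ni-NTA), tag removed by […].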

[4] = target: T1, DNA repair protein REV1 (Homo sapiens); experiment: Binding affinity to recombinant human REV1 UBM2 domain assessed as chemical shift perturbations on alpha-helix at REV1 UBM2 to compound molar ratio of 1:10 by [1H,15N]-HSQC NMR spectral analysis; how it was run: as §1
[5] = Inhibition of biotin/Avi-tagged UbPCNA binding to recombinant human N-terminal His-tagged REV1 deletion mutant BRCT/UBM1/UBM2 domain expressed in Escherichia coli BL21(DE3) measured after 1 hr by AlphaScreen assay
How it was run: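 AlphaScreen with 200 nM biotin-AviTag-Ub-PCNA (enzymatically K164-ubiquitinated) and 40 nM N-His REV1 in PBS pH 7.4, 0.1% BSA, 0.05% Tween-20, with serial compound dilutions. Ni-chelate acceptor beads added, streptavidin donor beads after 1 h, read 1 h later; dose-response fitted on final concentrations.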

[6] = Solubility of the compound in sodium phosphate buffer at pH 7; type: physicochemical
[7] = target: T1, DNA repair protein REV1 (Homo sapiens); experiment: (§2) Inhibition of REV1 in human U2OS cells assessed as potentiation of 4-hydroxycyclophosphamide-induced cytotoxicity by measuring reduction in colony formation at 75 uM incubated for 24 hrs after 24 hrs 4-hydroxycyclophosphamide-exposure followed by culture medium replacement with fresh medium and measured after 7 days by crystal violet staining based assay relative to control; type: cell-based
How it was run: (§3)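 U2OS cells, 300 per well, settled overnight, then given cisplatin or 4-hydroxycyclophosphamide at the stated final level. After 24 h, compound or DMSO added; medium replaced after another 24 h and cells grown 7 days. Formaldehyde fixation, 0.5% crystal violet staining, colonies of more than ~40 cells counted; triplicates, survival set to 1 for vehicle (saline for cisplatin, DMSO for 4-HC).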

[8] = target: T1, DNA repair protein REV1 (Homo sapiens); experiment: Inhibition of REV1 in human HeLa cells assessed as reduction in 2.5 J/m2 UV light-induced cyclopyrimidine dimer removal at 150 uM by epi-fluorescence microscopic analysis; type: cell-based
How it was run: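 HeLa cells on coverslips given 0 or 2.5 J/m² UVC (254 nm), then DMSO or 150 µM compound. Fixed at time points up to 24 h, denatured in 2 M HCl and stained with anti-CPD (TDM-2). Epifluorescence mean green intensity per DAPI-defined nucleus; two-tailed t-test.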

[9] = target: T1, DNA repair protein REV1 (Homo sapiens); experiment: Inhibition of REV1 in human WTK1 cells assessed as suppression of 0 to 128 J/m2 UV light-induced HPRT gene mutation by measuring reduction in number of resistant clones at 150 uM dosed Immediately following UVC treatment and measured after 21 hrs
How it was run: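 WTK-1 cells cleansed (CHAT, then THC) and conditioned in horse serum; 2×10^6 cells given UVC 0–128 J/m², then DMSO or 150 µM compound for 21 h. Survival plated at 1.6 cells/well (PE0, PE6). After 5 days' expression, 5,000 cells/well in 0.5 µg/mL 6-thioguanine; colonies scored after 11–12 days; mutation frequency normalized to plating efficiency.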

[10] = target: T1, DNA repair protein REV1 (Homo sapiens); experiment: as §2, with “cisplatin-induced” for “4-hydroxycyclophosphamide-induced”, “cisplatin exposure” for “4-hydroxycyclophosphamide-exposure”; type: cell-based; how it was run: as §3
U2OS [11] = experiment: Cytotoxicity against human U2OS cells assessed as reduction in colony formation at 75 uM incubated for 24 hrs followed by culture medium replacement with fresh medium and measured after 7 days by crystal violet staining based assay relative to control; type: cell-based; how it was run: as §3
[12] = target: T1, DNA repair protein REV1 (Homo sapiens); experiment: Inhibition of UbPCNA binding to EGFP-tagged REV1 (unknown origin) expressed in human U2OS cells assessed as reduction in cisplatin-induced recruitment of EGFP-REV1 to PCNA foci on chromatin at 150 uM treated after 3.5 hrs cisplatin exposure and measured 6 hrs after post dose by immunostaining based confocal microscopic analysis; type: cell-based
How it was run: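 U2OS cells transfected with pEGFP-REV1. Two days later, 33 µM cisplatin for 3.5 h, then released into DMSO or 150 µM compound for 6 h. CSK/Triton pre-extraction, PFA fixation, methanol, PCNA (PC10) immunostain, confocal imaging. Pearson coefficient of PCNA vs REV1 per DAPI-defined nucleus; n=32–37 cells, two-tailed t-test.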

SMILES | Activity [1] | Activity (U2OS [2]) | Activity [3] | Activity [4] | IC50 [5] [µM] | solubility [6] | fold change (FC) [7] | inhibition [8] | inhibition [9] | fold change (FC) [10] | fold change (FC) (U2OS [11]) | inhibition [12]
Cl.O=C(CCc1cc(I)c(Oc2ccc(O)cc2)c(I)c1)N1CCNCC1 | Dose-dependent effect | Toxic | Active | Active | 9.7 | Soluble | – | – | – | – | – | –
O=C1CN(C(=O)CCc2cc(I)c(Oc3ccc(O)cc3)c(I)c2)CCN1 | – | – | Active | – | 3.4 | Insoluble | 10 | Active | Active | 10 | 2 | Active
